Assay results from article PMC7615481 (The Journal of biological chemistry, 2023).
“Also recorded” adds a separate entry of the source. Positions of bridges follow the written chain, without caps; N, C: chain ends. Residues, ends and D or L forms follow the SMILES beside them.

Assays:
[1] = target: T1, mouse GC-C (Mus musculus, UniProt Q3UWA6); experiment: In vitro GC assay, MgGTP as substrate, with or without Lubrol, mGC-C; assay type: biochemical; conditions: 1 mM MgGTP, Fig. 4A
T1 sequence (Q3UWA6 20-1072): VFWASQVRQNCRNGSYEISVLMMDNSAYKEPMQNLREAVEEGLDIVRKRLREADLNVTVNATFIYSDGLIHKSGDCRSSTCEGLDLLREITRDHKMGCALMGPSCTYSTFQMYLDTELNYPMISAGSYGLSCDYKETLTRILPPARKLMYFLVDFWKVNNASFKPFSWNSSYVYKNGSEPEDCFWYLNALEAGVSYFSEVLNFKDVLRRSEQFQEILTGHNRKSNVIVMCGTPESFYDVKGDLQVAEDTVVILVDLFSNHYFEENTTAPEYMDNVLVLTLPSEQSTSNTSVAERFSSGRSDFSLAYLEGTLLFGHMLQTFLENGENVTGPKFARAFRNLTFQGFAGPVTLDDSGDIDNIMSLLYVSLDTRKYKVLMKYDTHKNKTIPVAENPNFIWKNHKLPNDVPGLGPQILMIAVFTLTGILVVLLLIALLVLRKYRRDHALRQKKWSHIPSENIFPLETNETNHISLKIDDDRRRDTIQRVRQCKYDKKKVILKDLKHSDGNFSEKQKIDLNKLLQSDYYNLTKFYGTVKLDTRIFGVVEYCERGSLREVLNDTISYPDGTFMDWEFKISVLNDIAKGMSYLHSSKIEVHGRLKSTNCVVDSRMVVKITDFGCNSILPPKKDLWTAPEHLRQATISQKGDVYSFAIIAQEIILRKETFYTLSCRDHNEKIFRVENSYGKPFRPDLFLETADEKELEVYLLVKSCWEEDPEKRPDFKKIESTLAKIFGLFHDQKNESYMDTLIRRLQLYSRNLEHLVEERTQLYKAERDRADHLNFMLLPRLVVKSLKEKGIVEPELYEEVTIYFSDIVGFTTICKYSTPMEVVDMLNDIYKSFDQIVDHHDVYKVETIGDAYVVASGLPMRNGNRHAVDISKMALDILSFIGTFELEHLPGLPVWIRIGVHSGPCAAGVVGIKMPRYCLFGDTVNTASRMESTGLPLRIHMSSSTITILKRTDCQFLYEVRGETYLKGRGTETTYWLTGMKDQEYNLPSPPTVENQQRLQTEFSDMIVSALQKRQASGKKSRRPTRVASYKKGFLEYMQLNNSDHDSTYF

[2] = test system: hmCYC chimeric GC-C; experiment: In vitro GC assay, MgGTP as substrate, Lubrol-stimulated, hmCYC; assay type: biochemical; conditions: 1 mM MgATP, 1 mM MgGTP, 0.1% Lubrol-PX; Fig. 4A
[3] = target: T2, human GC-C (Homo sapiens, UniProt P25092); conditions: Mn2+ as metal ion; ref [25]; cited from earlier work
T2 sequence (P25092 24-1073): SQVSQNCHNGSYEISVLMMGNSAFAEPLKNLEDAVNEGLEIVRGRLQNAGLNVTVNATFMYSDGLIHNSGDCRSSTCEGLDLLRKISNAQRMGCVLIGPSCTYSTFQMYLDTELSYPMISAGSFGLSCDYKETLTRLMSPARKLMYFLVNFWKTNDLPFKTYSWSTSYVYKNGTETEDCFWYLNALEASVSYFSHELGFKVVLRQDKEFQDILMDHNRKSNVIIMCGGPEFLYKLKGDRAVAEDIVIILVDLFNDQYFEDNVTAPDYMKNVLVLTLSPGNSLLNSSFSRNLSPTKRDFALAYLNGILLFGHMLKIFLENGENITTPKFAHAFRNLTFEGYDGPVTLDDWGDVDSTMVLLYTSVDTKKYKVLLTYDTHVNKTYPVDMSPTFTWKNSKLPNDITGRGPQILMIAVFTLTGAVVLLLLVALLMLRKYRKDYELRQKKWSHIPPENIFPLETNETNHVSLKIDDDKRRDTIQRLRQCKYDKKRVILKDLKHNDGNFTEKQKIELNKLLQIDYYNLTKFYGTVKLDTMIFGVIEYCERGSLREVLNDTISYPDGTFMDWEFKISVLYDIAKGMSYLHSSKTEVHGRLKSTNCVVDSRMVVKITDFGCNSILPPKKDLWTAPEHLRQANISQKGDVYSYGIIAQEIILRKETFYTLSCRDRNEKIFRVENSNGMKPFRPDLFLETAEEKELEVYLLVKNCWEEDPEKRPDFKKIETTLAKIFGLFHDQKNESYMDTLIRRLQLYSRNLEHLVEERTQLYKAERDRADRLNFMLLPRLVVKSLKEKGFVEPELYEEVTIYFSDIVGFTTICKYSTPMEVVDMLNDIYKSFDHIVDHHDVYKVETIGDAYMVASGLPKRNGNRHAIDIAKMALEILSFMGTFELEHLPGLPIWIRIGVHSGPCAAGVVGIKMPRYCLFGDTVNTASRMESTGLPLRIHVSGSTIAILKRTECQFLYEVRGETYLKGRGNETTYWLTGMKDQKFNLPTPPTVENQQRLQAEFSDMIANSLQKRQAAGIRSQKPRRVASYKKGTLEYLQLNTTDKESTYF

[4] = test system: GC-CK516A; conditions: ref [25]; cited from earlier work
[5] = test system: hGC-C; conditions: Mg2+ as metal ion cofactor, ref [25]; cited from earlier work
[6] = test system: GC-CK516A; conditions: Mg2+; ref [25]; cited from earlier work
[7] = target: T1, mouse GC-C; experiment: In vitro GC assay, MnGTP as substrate, mGC-C; assay type: biochemical; conditions: 1 mM MnATP, 1 mM MnGTP; Fig. 4B
[8] = target: T2, human GC-C; experiment: In vitro GC assay, MnGTP as substrate, hGC-C; assay type: biochemical; conditions: 1 mM MnATP, 1 mM MnGTP; Fig. 4B
[9] = test system: chimeric receptor harboring the mouse KHD; assay type: biochemical; conditions: 0.1% Lubrol-PX, MgGTP
[10] = test system: GC-C; conditions: in vitro; ref [38]; cited from earlier work
[11] = test system: mhCYC chimeric GC-C; experiment: In vitro GC assay, MgGTP as substrate, Lubrol-stimulated, mhCYC; assay type: biochemical; conditions: 1 mM MgATP, 1 mM MgGTP, 0.1% Lubrol-PX; Fig. 4A
[12] = test system: hmCYC chimeric GC-C; experiment: In vitro GC assay, MnGTP as substrate, hmCYC; assay type: biochemical; conditions: 1 mM MnATP, 1 mM MnGTP; Fig. 4B
[13] = test system: mhICD chimeric GC-C receptor; assay type: binding; conditions: words; Fig. 2H lower panel
[14] = test system: mice; conditions: mouse, in vivo; cited from earlier work
[15] = test system: mice lacking GC-C; conditions: ref [12]; cited from earlier work
[16] = test system: WT or GCD chimeric GC-C; assay type: binding; conditions: monolayers of HEK293E; Fig. 3E
[17] = test system: mouse GC-C variant 1; experiment: Ligand-stimulated cGMP production in HEK293E cells, mouse GC-C variant 1; assay type: cell-based; conditions: 10^−6 M ST, RIA, Fig. 1D
Method in brief: (§1)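 HEK293E cells expressing the mouse GC-C variant were preincubated for 30 min at 37 °C in a humidified CO₂ incubator in DMEM-HG with serum, antibiotics and 500 μM IBMX. They were then exposed to medium alone or 10⁻⁶ M ST for 30 min. Monolayers were lysed in 0.1 N HCl, and cGMP was measured by RIA and normalized to cell-surface receptor amount. Representative of three independent experiments.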

[18] = test system: hmCYC chimeric GC-C; assay type: cell-based
[19] = test system: mouse GC-C variant 2; experiment: Ligand-stimulated cGMP production in HEK293E cells, mouse GC-C variant 2; assay type: cell-based; conditions: 10^−6 M ST, RIA, Fig. 1D
Method in brief: as §1

[20] = test system: mouse GC-C variant 2; experiment: Radiolabeled ST binding to monolayers, mouse GC-C variant 2; conditions: monolayer HEK293E, Fig. 1E, three experiments
[21] = target: T2, human GC-C; conditions: ref [21]; cited from earlier work
[22] = target: T1, mouse GC-C; assay type: cell-based

Compound: MgGTP
- GC activity of mGC-C in the presence of MgGTP ([1]; 4 mM free MgCl2, 37 °C 10 min, words): lower than that of hGC-C

Compound: Nc1ncnc2c1ncn2[C@@H]1O[C@H](COP(=O)(O)OP(=O)(O)OP(=O)(O)O)[C@@H](O)[C@H]1O [ATP]
- ATP-mediated inhibition of Lubrol-stimulated GC activity, hmCYC [2]: retained
- ATP inhibition of GC activity with Mn2+ [3]: inhibits GC activity when Mn^2+ is the metal ion used in assays
- ATP inhibition of GC activity with Mn2+, GC-CK516A [4]: inhibition is also seen
- ATP-mediated inhibition of Lubrol-stimulated GC activity, mGC-C ([1]; 1 mM MgATP, 0.1% Lubrol-PX): lost and no allosteric inhibition of guanylyl cyclase activity and no inhibition of detergent-mediated activity by ATP
- ATP inhibition of Lubrol-stimulated GC activity [5]: inhibits Lubrol-stimulated GC activity
- ATP inhibition of Lubrol-stimulated GC activity, GC-CK516A [6]: inhibition is lost
- ATP-mediated inhibition of GC activity with MnGTP, mGC-C [7]: remained; also recorded: displayed ATP-mediated inhibition of MnGTP-mediated activity
- ATP-mediated inhibition of GC activity with MnGTP, hGC-C [8]: remained
- ATP inhibition of detergent-mediated activity, chimeric receptor harboring the mouse KHD [9]: no inhibition of detergent-mediated activity by ATP
- ATP inhibition of MnGTP-mediated and detergent-mediated GC activity [10]: inhibit in vitro MnGTP-mediated and detergent-mediated GC activity
- ATP-mediated inhibition of Lubrol-stimulated GC activity, mhCYC [11]: lost
- ATP-mediated inhibition of MnGTP-mediated activity, hmCYC [12]: displayed ATP-mediated inhibition of MnGTP-mediated activity

Compound: CC(C)C[C@@H]1NC(=O)[C@H](CCC(=O)O)NC(=O)[C@@H]2CSSC[C@@H]3NC(=O)[C@H](C)NC(=O)[C@@H]4CCCN4C(=O)[C@H](CC(N)=O)NC(=O)[C@H](CSSC[C@H](NC(=O)[C@H](Cc4ccc(O)cc4)NC(=O)[C@H](CC(N)=O)NC(=O)[C@H](CO)NC(=O)[C@H](CO)NC(=O)[C@@H](N)CC(N)=O)C(=O)N2)NC(=O)[C@H](CSSC[C@@H](C(=O)N[C@@H](Cc2ccc(O)cc2)C(=O)O)NC(=O)CNC(=O)[C@H]([C@@H](C)O)NC3=O)NC1=O [ST] (H-NSSNYCCELCCNPACTGCY-OH; disulfide 6-11, 7-15, 10-18; N-terminus and C-terminus assumed)
- affinity to the ST peptide of the mhICD chimera [13]: reduced affinity to the ST peptide
- accumulation of fluid in the gut of mice on ST treatment [14]: leads to the accumulation of fluid in the gut
- ST-induced fluid accumulation in mice lacking GC-C [15]: resistant to ST-induced fluid accumulation
- binding to ST of GCD chimeric receptors [16]: determined by the ECD
- cGMP levels on ST treatment, variant 1 [17]: significant increase in cGMP levels
- cGMP accumulation, hmCYC versus hGC-C [18]: log order reduction in cGMP accumulation when compared to hGC-C
- cGMP levels on ST treatment, variant 2 [19]: remained unchanged
- ligand binding ability of variant 2 [20]: marked reduction in the ligand binding ability
- affinity of plasma membrane- and endoplasmic reticulum–associated hGC-C for ST [21]: comparable affinities
- accumulation of cGMP at saturating ST, mGC-C [22]: much reduced in comparison with cells expressing hGC-C
- intracellular cGMP accumulation, mGC-C lower than hGC-C [22]: ~ 10 fold
